This is a sample that favours compounds with a hit; in the whole collection about 2.4% have one here.
aDG glyco act: alpha-DG glycosylation activation. Pro5-aDG cells, alpha-DG glycosylation AlphaScreen (IIH6); 0% Pro5, 100% B10-LARGE cell signal. activation, % at 10 µM. hit rate 0.22% among 360,000;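 active = activation of at least 8% versus controls, or a plate z-score of at least 8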;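 note: Pro5 are CHO cells carrying HIG-tagged alpha-DG that lacks glycosylation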
MPTP block: inhibitors of mitochondrial permeability transition pore; AID 602449; hit rate 1.4% among 360,000; inhibition, % at 10 µM; isolated mouse mitochondria, Ca2+ swelling absorbance, 30 min;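 active = inhibition of 50% or more, scaled per plate between neutral and stimulator controls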;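 note: 0% = DMSO wells given calcium and 100% = 1 mM EGTA wells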
Jurkat NFkB inh: lowers PMA/ionomycin-induced NF-kB signal in Jurkat cells. PMA/ionomycin-induced NF-kB luciferase reporter, luminescence. inhibition, % at 4 µM. hit rate 0.53% among 330,000; in the data active = inhibition above about 50%
NR2E3 ag-1: human photoreceptor-specific nuclear receptor agonism; Q9Y5X4; CHO-S Gal4-NCOR/VP16-NR2E3 two-hybrid, luciferase; inhibition of corepressor binding, % at 3.98 µM; hit rate 0.35% among 360,000;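 active = inhibition above the mean of all tested compounds plus 3 SD, cut at about 70% in these data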;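 note: 0% = DMSO with NR2E3 transfected cells and 100% = cells lacking NR2E3 construct; higher means lower luciferase signal from less NR2E3 corepressor binding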
Target sequence (Q9Y5X4 whole entry, looked up, the tested form may be a part): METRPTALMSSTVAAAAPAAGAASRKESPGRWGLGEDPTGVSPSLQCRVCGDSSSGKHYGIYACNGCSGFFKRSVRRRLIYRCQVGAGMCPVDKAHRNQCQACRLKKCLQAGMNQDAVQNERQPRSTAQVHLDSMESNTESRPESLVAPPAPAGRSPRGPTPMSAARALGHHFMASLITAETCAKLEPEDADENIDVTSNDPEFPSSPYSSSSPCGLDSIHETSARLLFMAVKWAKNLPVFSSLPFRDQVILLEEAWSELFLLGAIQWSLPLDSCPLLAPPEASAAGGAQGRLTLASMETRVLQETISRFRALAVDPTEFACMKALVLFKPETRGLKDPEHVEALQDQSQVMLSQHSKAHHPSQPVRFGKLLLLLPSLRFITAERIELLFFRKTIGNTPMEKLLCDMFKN
NR2E3 ag-2: activates human photoreceptor nuclear receptor NR2E3 | AID 2300 | Q9Y5X4 | hit rate 0.12% among 320,000 | inhibition of corepressor binding, % at 4.78 µM | GST-NR2E3/biotin-RetCOR TR-FRET, 1536-well;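 active = percent inhibition above the cutoff of mean plus 3 SD of all tested compounds, set per screening campaign, cut at about 20% in these data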;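 note: 0% = DMSO wells and 100% = biotin wells as full block of FRET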
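Material – GST-tagged NR2E3 plus biotinylated RetCOR corepressor · Quantity – NR2E3 fusion 1.35 nM · Times – 5 h incubation at 4 °C · Medium – pH 7.5 Tris-based buffer · Technique – TR-FRET, Eu(K)-anti-GST donor, streptavidin-D2 acceptor, ex 340, em 617/671 nm · Benchmarks – high control biotin, low control 0.6% DMSO · Format – 1536-well plates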
697 NFkB inh: inhibitors of the PMA/ionomycin-induced NF-kB reporter in 697 B cells; hit rate 0.33% among 330,000; inhibition, % at 4 µM; AID 435022; 697 B-cell NF-kB luciferase reporter, 16 h; in the data active = inhibition above about 35%
Jurkat NFkB conf: lowers PMA/ionomycin-induced NF-kB signal in Jurkat cells | inhibition, % at 4 µM | shares compounds with Jurkat NFkB inh | hit rate 27% among 2,700 | Jurkat NF-kB luciferase, 16 h;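 active = inhibition reaching about 45% at 4 µM in either replicate, limit read from the data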;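 note: plate controls were PMA/ionomycin stimulated DMSO wells for no effect and unstimulated DMSO wells for full effect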
697 NFkB conf: lowers PMA/ionomycin-induced NF-kB signal in 697 B cells; hit rate 35% among 2,000; 697 B-cell NF-kB luciferase, 16 h; inhibition, % at 4 µM; shares compounds with 697 NFkB inh; in the data active = inhibition mostly above about 28%, no sharp cut-off; inactive = mostly below about 22%
Starred values were filed as active, the others as inactive; i = inactive; · = no result given.

SMILES | aDG glyco act | MPTP block | Jurkat NFkB inh | NR2E3 ag-1 | NR2E3 ag-2 | 697 NFkB inh | Jurkat NFkB conf | 697 NFkB conf
CC1CCN(C(=O)COc2ccc3ccccc3c2Br)CC1 | 0 | 2 | -11 | -11 | 1 | -20 | · | ·
Cc1ccc[n+](CC(=O)/C=C2\N(C)c3ccccc3C2(C)C)c1 | 0 | 1 | 55* | -12 | 0 | 48* | 10 | 1
O=C(CSc1ncnc2ccccc12)c1cccs1 | 0 | -2 | -157 | -85 | 2 | -70 | -62 | ·
Cn1nc(OC(=O)Nc2ccccc2)cc1C(F)(F)F | · | · | -40 | · | 3 | -33 | · | ·
CCC(=O)N1c2ccc(S(=O)(=O)N3CCN(CC)CC3)cc2CC1C (stereo not given) | 0 | 0 | -8 | 0 | 3 | -20 | · | ·
COC(=O)c1ccc(NC(=O)C(=O)c2cccn2C)cc1 | 0 | 0 | -170 | -131 | -3 | -122 | -105 | ·
COc1cc(/C=C/C(=O)N2CCC=CC2=O)cc(OC)c1OC | 0 | 0 | 41 | 18 | 2 | -16 | · | ·
O=C1N(c2ccccc2)CCN1c1ccccc1 | 0 | 2 | -185 | -125 | 3 | -269 | -111 | -180
Cc1ccc(-c2nc3cc(NC(=O)C(C)C)ccc3o2)cc1 | 0 | -3 | -222 | -215 | 1 | -422 | -142 | -439
CCOC(=O)c1c(CCl)nc2ccccc2c1-c1ccccc1 | 0 | 3 | 10 | -25 | 2 | -4 | · | ·
O=C1c2ccccc2S(=O)(=O)N1Cc1cccc(S(=O)(=O)N2CCOCC2)c1 | 0 | -8 | 5 | -26 | 1 | 14 | · | ·
Cc1ccc(-c2nc3cc(NC(=O)C(C)C)ccc3o2)cc1C | 0 | 10 | -251 | -28 | 2 | i | -43 | i
COc1ccc(N(CC(=O)Nc2ccc(C)cc2)S(=O)(=O)c2c(C)noc2C)cc1 | 1 | 0 | 7 | -16 | 0 | -20 | · | ·
CCOC(=O)c1c(C)[nH]c(N=Nc2ccc(C)cc2)c1C | 0 | 4 | -140 | -167 | 6 | -263 | · | -119
CC(C)[C@H](N)c1nnc(SCC(=O)c2ccc(Cl)cc2)o1 | 0 | -2 | 7 | -22 | -2 | 58* | · | 35*
Cc1ccc(C)c(NC(=O)CSc2nnc(-c3ccccc3C)o2)c1 | 0 | 2 | 1 | 9 | 2 | 10 | · | ·
C/C(=N/N=C/c1ccc(N(C)C)cc1)c1ccccc1 | 0 | 1 | -163 | -33 | -5 | -274 | 1 | -48
O=C(Nc1ccc(Cl)cc1)Nc1cccc(C(=O)O)c1 | 0 | 0 | 76* | -205 | 5 | 53* | 44 | 32*
O=C(N/N=C/c1ccc(O)c(O)c1)c1cccc(S(=O)(=O)N2CCCCC2)c1 | 0 | -2 | -5 | -1 | -5 | -28 | · | ·
COC(=O)[C@@]1(Cc2ccccc2)[C@H]2c3cc(C(=O)N4CCCC4)n(CCSCCO)c3C[C@H]2CN1C(=O)c1ccccc1 | · | · | 8 | · | 3 | 24 | · | ·
c1ccc(-c2csc(Nc3ccccn3)n2)cc1 | 0 | 2 | -159 | -132 | 0 | -268 | -74 | -253
COc1ccc(OCc2cccc(C(=O)O)c2)cc1 | 0 | -4 | 88* | -119 | 0 | 80* | 88* | 71*
Cc1cc(C)cc(OCC(=O)OCC(=O)Nc2cc(S(=O)(=O)N3CCOCC3)ccc2Cl)c1 | 0 | 1 | 5 | 8 | · | 13 | · | ·
O=c1[nH]c(Nc2nc3ccccc3o2)nc2c1CCCC2 | 1 | 0 | 71* | -148 | 0 | -275 | -50 | -99
CCCCCNC(=O)c1ccc2c(=O)n(CC3CCCO3)c(=O)[nH]c2c1 (stereo not given) | 0 | -1 | 99* | -16 | -4 | 104* | 44 | 60*
COc1ccc2oc(C(=O)Nc3nccs3)c(C)c2c1 | 0 | 1 | -184 | -199 | -10 | -261 | -100 | -187
CC(NC(=S)NC1CCCCC1)c1ccccc1 (stereo not given) | 0 | 0 | 8 | -16 | 0 | -26 | · | ·
CC1(C)CC2CC(C)(CN2S(=O)(=O)c2ccc(C(=O)Nc3cc(S(=O)(=O)N4CCOCC4)ccc3Cl)cc2)C1 (stereo not given) | 0 | 3 | 30 | 0 | -3 | -57 | · | ·
